Source: PubChem BioAssay
Ecoli rRNA inh: inhibits bacterial ribosomal RNA function over humanized ribosomes; E. coli WT GFP vs humanized-ribosome RFP mutants, fluorescence, 24 h; active compounds read low; DMSO median 0, no signal -100; GFP signal change (wild-type ribosome), % (no concentration beside the values); 350,000 tested, 1.6% active; AID 720706;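 active = significant combined selectivity score with lowered wild-type GFP, culture density cut under 30%, mutant RFP and density less affected; inactive = any of these conditions unmet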
XiGFP reactiv: X-chromosome reactivation activator. XiGFP mouse fibroblasts, % GFP-positive cells imaging, 3 d; cells co-treated with 5-aza-dC sensitizer; scaled so ellipticine positive control = 100%. activation, % at 7.58 µM. 360,000 tested, 0.055% active. AID 743238;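 active = mean normalized replicate activation at least 10% and every replicate at or above 10%; inconclusive = only one of the two criteria met; inactive = mean below 10% and not all replicates reach 10%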;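 also: 0% = median of on-plate neutral control wells and 100% = ellipticine 6 µM median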
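Material: XiGFP fibroblasts, SV40-immortalized; Buffer or medium: DMEM containing 5-aza-dC; Compound dosing: single point; Times: 3 days compound exposure.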
PvdQ inh: P. aeruginosa PvdQ acylase inhibition | purified PvdQ acylase, fluorescence plate reader | inhibition, % at 10 µM | 340,000 tested, 0.063% active | AID 488965; in the data active = inhibition above about 30%, passing the limit was not always enough; inconclusive = no clear call, values can overlap the other calls;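 also: 0% = vehicle neutral wells and 100% = reference inhibitor wells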
SR-BI uptake up: enhances SR-BI lipid uptake from DiI-HDL; CHO ldlA[mSR-BI] cells, DiI-HDL uptake fluorescence, 3 h; 100 = double the neutral-control signal; activation, % at 12.5 µM; 320,000 tested, 0.096% active; AID 504775;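 active = mean replicate activation of at least 60% and every replicate at or above 60%; inconclusive = mean or all-replicate condition met, but not both; inactive = mean below 60% and not all replicates reaching 60%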;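 also: 0% = median plate neutral-control signal and 100% = twice that signal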
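Assay system: CHO ldlA[mSR-BI] cells, LDL receptor-null, SR-BI overexpressing; medium: Ham's F12 with 0.5% BSA, HEPES 25 mM, pH 7.4; also added: DiI-HDL 10 µg/mL; timing: 3 h uptake period with compound, 37 °C; signal: DiI fluorescence, bottom read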
dFosB act-1: mouse delta FosB homodimer activation; purified delta FosB, TAMRA-CDK5 oligo fluorescence polarization; percent of positive-control signal above neutral wells; activation, % at 25 µM; 340,000 tested, 0.99% active;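 active = mean activation above about 17%, with every replicate also reaching it, limit read from the data, passing the limit was not always enough; inconclusive = only one of the two conditions met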
Target sequence (P13346 whole entry, looked up): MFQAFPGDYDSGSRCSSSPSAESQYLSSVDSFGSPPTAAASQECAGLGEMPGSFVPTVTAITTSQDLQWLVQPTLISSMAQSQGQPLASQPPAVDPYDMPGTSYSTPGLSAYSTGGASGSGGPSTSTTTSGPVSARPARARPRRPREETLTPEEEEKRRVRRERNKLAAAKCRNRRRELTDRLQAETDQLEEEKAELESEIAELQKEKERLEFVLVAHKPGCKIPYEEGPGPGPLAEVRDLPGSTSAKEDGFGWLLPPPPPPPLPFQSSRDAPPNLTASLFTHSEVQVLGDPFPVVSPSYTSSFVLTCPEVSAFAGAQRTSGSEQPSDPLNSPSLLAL
SR-BI HDL uptake: inhibitors of mouse SR-BI mediated HDL lipid uptake | ldlA[mSR-BI] CHO cells, DiI-HDL uptake fluorescence, 3 h | Q61009 | 320,000 tested, 0.96% active | inhibition, % at 12.5 µM;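 active = mean replicate inhibition of at least 70% and a set share of replicates each scoring 70 or more; inconclusive = meets just one of the two criteria; inactive = fails both criteria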;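 also: 0% = median of neutral control wells and 100% = median of positive control wells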
dFosB act-2: delta FosB (mouse) homodimer activation; AID 588690; activation, % at 24.9 µM; shares compounds with dFosB act-1; 2,400 tested, under 10 active; purified delta FosB, TAMRA-CDK5 oligo fluorescence polarization; normalised: neutral wells 0, positive control 100;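 active = highest replicate activation at or above 34% and every replicate reaching that threshold; inconclusive = meets only one of the two criteria; inactive = meets neither criterion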;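 also: higher polarization means more probe DNA bound by delta FosB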
An asterisk follows results filed as active; ? = inconclusive; . = not tested or not shown. Rows were chosen to be rich in hits. Some 2.6% of all compounds tested hit in one or more screens of this group.

SMILES	Ecoli rRNA inh	XiGFP reactiv	PvdQ inh	SR-BI uptake up	dFosB act-1	SR-BI HDL uptake	dFosB act-2
CC(C)C#Cc1ccc2c(c1)O[C@H](CN(C)C(=O)c1cnccn1)[C@H](C)CN([C@@H](C)CO)S2(=O)=O	2	-1	.	.	.	.	.
CC(=O)Nc1sc(C)c(C)c1C(=O)OCC(=O)Nc1cc(S(C)(=O)=O)ccc1Cl	6	?	-7	.	56*	.	-1
Cc1ccc(-n2c(-c3ccc(Br)cc3)c[n+]3c2CCc2ccc4cccnc4c2-3)cc1	.	.	-9	-4	26*	4	?
Cc1cc2cc(CNC(=O)c3ccc(S(=O)(=O)N4CCOCC4)cc3)ccc2n1C	8	0	-3	5	-6	-5	.
CC(C)Cc1nnc(NC(=O)C2CCN(C(=O)c3ccc(Cl)cc3)CC2)s1	7	0	-11	6	-6	-6	.
Cc1ccc(-n2nc3c(=O)n(C(C)C(=O)NCc4ccccc4Cl)nc(C)c3c2C)cc1 (stereo not given)	-5	0	2	-69	28*	69	1
Cn1cc([N+](=O)[O-])c(C(=O)Nc2cc(Oc3ccccc3)cc([N+](=O)[O-])c2)n1	4	0	-16	7	2	-7	.
COC(=O)c1ccc(Nc2ncnc3c2cnn3-c2cccc(C)c2)cc1	2	0	-2	-16	45*	16	-2
COc1ccc(C(CCN2CCN(c3ccccc3)CC2)c2c(OC)cc(OC)c3c(-c4ccccc4)cc(=O)oc23)cc1 (stereo not given)	11	0	-6	11	20*	-11	2
O=C(NCCc1ccc(F)cc1)c1cccc2c1C(=O)c1ccc(N3CCC(Cc4ccccc4)CC3)cc1S2(=O)=O	.	.	-4	-30	-6	30	.
CCCCn1c(N)c(N(CCC(C)C)C(=O)c2cccc(N3C(=O)c4ccccc4C3=O)c2)c(=O)[nH]c1=O	5	0	-8	-2	22*	2	-1
O=C(NCc1ccc2c(c1)OCO2)c1nnc(Cc2ccc(Cl)cc2)o1	-4	0	0	9	27*	-9	3
CC(=O)OC1COC(n2ccc3cc([N+](=O)[O-])ccc32)C(OC(C)=O)C1OC(C)=O (stereo not given)	.	.	-5	?	-1	-159	.
CO[C@@H]1CN(C)C(=O)c2cc(NS(=O)(=O)c3ccc(Cl)cc3)ccc2OC[C@H](C)N(C(=O)NC(C)C)C[C@@H]1C	-4	0	.	.	.	.	.
Cc1ccc(NC(=O)CCC(=O)NNC(=O)COc2cccc3ccccc23)c(C)c1	-2	.	-4	-31	33*	31	5
COCc1ccc(C(=O)N2CCCC(N(C)CCc3ccccc3)C2)s1 (stereo not given)	24	0	.	.	.	.	.
CC(OC(=O)c1cc(-c2cccnc2)nc2ccccc12)C(=O)Nc1ccc2ccccc2c1 (stereo not given)	7	0	15	-16	44*	16	7
O=S(=O)(Nc1ccc2c(c1)nc1n2CCN(Cc2ccccc2)C1)c1ccc(Cl)cc1	.	.	1	13	23*	-13	-9
COc1ccccc1C1C(C#N)=C(N)N(N(C)C)C2=C1C(=O)CC(C)(C)C2 (stereo not given)	6	0	5	6	4	-6	.
C/C(=N\NC(=O)c1nnn(-c2nonc2N)c1C(C)C)c1ccncc1	3	0	-5	-3	-2	3	.
Cc1ccc(Cn2cc(CN3CC(N4CCN(Cc5cccc(C)c5)CC4)CS3(=O)=O)nn2)cc1 (stereo not given)	-13	0	.	.	.	.	.
CCCCn1c(SCN2C(=O)c3ccccc3C2=O)nc2cc(S(N)(=O)=O)ccc21	.	.	-19	15	4	-15	.
COc1ccc(/C=C/C(=O)Nc2cc(C(F)(F)F)ccc2Cl)cc1OC	.	0	-19	-68	-8	68	.
Nc1nc(CSC(=S)N2CCN(c3ccccc3)CC2)nc(Nc2ccc(F)cc2)n1	.	0	7	-27	47*	27	5
CCOc1ccc(CNC(=O)C2CCN(c3nnc(C)c4c(C)n(-c5ccc(C)cc5)nc34)CC2)cc1	14	0	-7	-34	78*	34	-11
SMILES	Ecoli rRNA inh	XiGFP reactiv	PvdQ inh	SR-BI uptake up	dFosB act-1	SR-BI HDL uptake	dFosB act-2
Cc1cccc(NC(=O)Cn2c(=O)n(CCC(=O)NC3CCCC3)c(=O)c3ccccc32)c1	.	.	-1	3	42*	-3	1
CCCCC[C@@H](C)N1C[C@@H](COCc2ccccc2)Oc2cc(N3CCC[C@H]3C(N)=O)ccc2S1(=O)=O	-1	0	.	.	.	.	.
Cc1ccc(-c2cc(C(=O)NCc3ccc4c(c3)OCO4)[nH]n2)c(O)c1C	.	.	-10	6	21*	-6	-2
Cc1ccccc1C(=O)N1CCN(C(c2ccccc2)c2ccccc2)CC1	.	0	-8	8	-6	-8	.
Cc1ccc(NC(=O)CCc2c(C)nn(-c3ccc(N4CCCCC4)nn3)c2C)cc1C	-8	0	-7	-62	-4	62	.
COc1ccc(NC(=O)Nc2cc(C(=O)O)ccc2N2CC3CC(C2)c2cccc(=O)n2C3)c(OC)c1 (stereo not given)	7	0	-5	-2	-11	2	.
O=C(NCc1csc2ccc(Cl)cc12)Nc1cccc2ccccc12	13	0	-3	5	44*	-5	2
CC(=O)C1=C(C)N(Cc2ccccc2)C(=O)N[C@H]1c1cccc(C(F)(F)F)c1	-32	0	1	-6	7	6	.
C[C@H]1CN=C(N(C)C)N1CCc1cccc(F)c1	1	0	1	-9	-4	9	.
COc1cc(Cl)c(C)cc1NC(=O)CSc1ccc(C)cc1	6	.	-11	-31	-1	31	.
COc1ccc(OC)c(Nc2c3c(nc4ccccc24)CCC3)c1	7	0	-2	0	2	0	.
O=C(c1cnccn1)N1CC(=O)N2[C@H](CO)[C@H](c3ccc(C#CC4CCCCC4)cc3)[C@H]2C1	0	0	.	.	.	.	.
Cc1ccc(C)c(NC(=O)C2CC3c4ccccc4C2c2ccccc23)c1 (stereo not given)	.	.	-10	17	40*	-17	0
CCOc1ccc(-c2nnc3ccc(SCC(=O)Nc4nc5ccc(C)cc5s4)nn23)cc1	.	0	-5	-47	42*	47	0
Cc1ccc(CNC(=O)CCCn2c(=O)c3ccccc3n(CC(=O)NC3CCCC3)c2=O)cc1	.	.	-4	-8	27*	8	-2
COc1ccc(NC(=O)c2ccc(-n3c(C)ccc3C)cc2)c(OC)c1	6	0	-8	-62	-6	62	.
